Experimental data taken from ChEMBL document CHEMBL1133453, “Further studies on nociceptin-related peptides: discovery of a new chemical template with antagonist activity on the nociceptin receptor” (J Med Chem, 2000).
Activity calls are given as the source filed them. No cut-off for these calls is given here. Numbered stars: 1 amine (or outer) side, 2 acyl side, 3 side chain; on linkers, the order of the positions; unused ones are H or OH. Square brackets hold non-standard residues; d marks the D form. Peptide text beside a SMILES is read from it. X4 = Cc1ccc(C[C@H](N)CN(CC(=O)[*:2])[*:1])cc1; X2 = N[C@@H](Cc1ccccc1)CN(CC(=O)[*:2])[*:1]; X3 = N[C@@H](CC1CCCCC1)CN(CC(=O)[*:2])[*:1]; Nphe = O=C(O)CNCc1ccccc1

Tests used:
Mus musculus [1] = organism: Mus musculus; assay: Compound was tested for the antagonistic activity on mouse vas deferens using NC(1-13)NH2 as agonist; NA means Inactive up to 10 uM; type: functional, organism-based
Outline: (§1)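 Electrically stimulated mouse vas deferens (Mg2+-free Krebs, 33 °C, 0.1 Hz, 1-ms pulses). Antagonist at 10 µM added 15 min before a cumulative NC(1-13)NH2 concentration-response curve. pKB calculated with the Gaddum-Schild equation, assuming a slope of 1, from the concentration ratio. Mean of at least 3 experiments, with 95% confidence limits.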

Nociceptin receptor = Nociceptin receptor (Mus musculus, UniProt P35377); assay: Affinity to nociceptin receptors on mouse forebrain membranes by [3H]NC-NH2 displacement.
Chain of Nociceptin receptor (P35377 whole entry): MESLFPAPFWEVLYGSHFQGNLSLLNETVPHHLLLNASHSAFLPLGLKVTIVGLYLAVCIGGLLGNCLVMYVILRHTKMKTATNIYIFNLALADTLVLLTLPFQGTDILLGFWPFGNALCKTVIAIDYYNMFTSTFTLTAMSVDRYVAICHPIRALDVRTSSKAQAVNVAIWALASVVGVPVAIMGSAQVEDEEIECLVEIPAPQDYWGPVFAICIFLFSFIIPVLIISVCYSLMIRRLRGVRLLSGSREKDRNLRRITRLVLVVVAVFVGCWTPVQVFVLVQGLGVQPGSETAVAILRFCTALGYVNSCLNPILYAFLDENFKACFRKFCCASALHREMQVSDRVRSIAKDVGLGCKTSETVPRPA
Outline: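 Forebrain membranes from male Swiss mice (25-30 g), homogenized in 50 mM Tris HCl, 2 mM EDTA, 100 µM PMSF, pH 7.4, then preincubated 30 min at 37 °C. Bound ligand separated by GF/C filtration. Ki obtained by nonlinear least-squares fitting.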

Mus musculus [2] = organism: Mus musculus; assay: Potency (Emax) against electrically evoked contraction (twitch response) in mouse vas deferens; NA means Inactive up to 10 uM; type: functional, organism-based
Outline: (§2)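 Mouse vas deferens held in Mg2+-free Krebs at 33 °C under 0.3 g resting tension. Field stimulation through platinum electrodes with supramaximal 1-ms pulses at 0.1 Hz, twitches recorded isotonically. After about 2 h equilibration, cumulative concentration-response curves built in 0.5 log steps up to 10 µM. pEC50 taken as the concentration giving half-maximal effect. Mean of at least 3 experiments.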

Mus musculus [3] = organism: Mus musculus; assay: Compound was tested for agonistic activity against electrically evoked contraction (twitch response) in mouse vas deferens; NA means Inactive up to 10 uM; type: functional, organism-based; outline: as §2
Mus musculus [4] = organism: Mus musculus; assay: Compound was tested for the antagonistic activity on mouse vas deferens using NC(1-13)NH2 as agonist; type: functional; outline: as §1
Mus musculus [5] = organism: Mus musculus; assay: Potency (Emax) against electrically evoked contraction (twitch response) in mouse vas deferens; type: functional; outline: as §2
Mus musculus [6] = organism: Mus musculus; assay: Compound was tested for agonistic activity against electrically evoked contraction (twitch response) in mouse vas deferens; type: functional, organism-based; outline: as §2

For `CC(C)CNCC(=O)NCC(=O)NCC(=O)N[C@@H](Cc1ccccc1)C(=O)N[C@H](C(=O)NCC(=O)N[C@@H](C)C(=O)N[C@@H](CCCN=C(N)N)C(=O)N[C@@H](CCCCN)C(=O)N[C@@H](CO)C(=O)N[C@@H](C)C(=O)N[C@@H](CCCN=C(N)N)C(=O)N[C@@H](CCCCN)C(N)=O)[C@@H](C)O`, the pKB (Mus musculus [1]) was “inactive”, the Ki (Nociceptin receptor) was 2510 nM and the Emax (Mus musculus [2]) was “inactive”. The “Log EC50” value (Mus musculus [3]) was “inactive”.

`Cc1ccc(CNCC(=O)NCC(=O)NCC(=O)N[C@@H](Cc2ccccc2)C(=O)N[C@H](C(=O)NCC(=O)N[C@@H](C)C(=O)N[C@@H](CCCN=C(N)N)C(=O)N[C@@H](CCCCN)C(=O)N[C@@H](CO)C(=O)N[C@@H](C)C(=O)N[C@@H](CCCN=C(N)N)C(=O)N[C@@H](CCCCN)C(N)=O)[C@@H](C)O)cc1` was tested, and the pKB (Mus musculus [1]) was “inactive”, the Ki (Nociceptin receptor) was 2510 nM and the Emax (Mus musculus [2]) was “inactive”. The “Log EC50” value (Mus musculus [3]) was “inactive”.

`C[C@H](NC(=O)CNC(=O)[C@@H](NC(=O)[C@H](Cc1ccccc1)NC(=O)CNC(=O)CNC[C@@H](N)Cc1ccccc1)[C@@H](C)O)C(=O)N[C@@H](CCCN=C(N)N)C(=O)N[C@@H](CCCCN)C(=O)N[C@@H](CO)C(=O)N[C@@H](C)C(=O)N[C@@H](CCCN=C(N)N)C(=O)N[C@@H](CCCCN)C(N)=O` (H-[X2]GFTGARKSARK-NH2) was tested, and the Ki (Nociceptin receptor) was 10 nM, the Emax (Mus musculus [2]) was “inactive” and the “Log EC50” value (Mus musculus [3]) was “inactive”. The pKB (Mus musculus [4]) was 6.8.

In the case of `C[C@H](NC(=O)CNC(=O)[C@@H](NC(=O)[C@H](Cc1ccccc1)NC(=O)CNC(=O)CNC(=O)CNCc1ccc(O)cc1)[C@@H](C)O)C(=O)N[C@@H](CCCN=C(N)N)C(=O)N[C@@H](CCCCN)C(=O)N[C@@H](CO)C(=O)N[C@@H](C)C(=O)N[C@@H](CCCN=C(N)N)C(=O)N[C@@H](CCCCN)C(N)=O`, the pKB (Mus musculus [1]) is reported as “inactive”, the Ki (Nociceptin receptor) is reported as 3160 nM and the Emax (Mus musculus [2]) is reported as “inactive”. For the same molecule, the “Log EC50” value (Mus musculus [3]) was “inactive”.

With `C[C@H](NC(=O)CNC(=O)[C@@H](NC(=O)[C@H](Cc1ccccc1)NC(=O)CNC(=O)CNC(=O)CNCc1ccccc1)[C@@H](C)O)C(=O)N[C@@H](CCCN=C(N)N)C(=O)N[C@@H](CCCCN)C(=O)N[C@@H](CO)C(=O)N[C@@H](C)C(=O)N[C@@H](CCCN=C(N)N)C(N)=O` (H-[Nphe]GGFTGARKSAR-NH2) the pKB (Mus musculus [1]) was “inactive”, the Ki (Nociceptin receptor) was 3160 nM and the Emax (Mus musculus [2]) was “inactive”. For the same molecule, the “Log EC50” value (Mus musculus [3]) was “inactive”.

In the case of `C[C@H](NC(=O)CNC(=O)[C@@H](NC(=O)[C@H](Cc1ccccc1)NC(=O)CNC(=O)CNC(=O)[C@@H](N)Cc1ccc(O)cc1)[C@@H](C)O)C(=O)N[C@@H](CCCN=C(N)N)C(=O)N[C@@H](CCCCN)C(=O)N[C@@H](CO)C(=O)N[C@@H](C)C(=O)N[C@@H](CCCN=C(N)N)C(=O)N[C@@H](CCCCN)C(N)=O` (H-YGGFTGARKSARK-NH2), the Ki (Nociceptin receptor) is reported as 3.98 nM, the Emax (Mus musculus [5]) is reported as -89% and the EC50 (Mus musculus [6]) is reported as 25.1 nM.

In the case of `C[C@H](NC(=O)CNC(=O)[C@@H](NC(=O)[C@H](Cc1ccccc1)NC(=O)CNC(=O)CNC(=O)CNCC1CCCCC1)[C@@H](C)O)C(=O)N[C@@H](CCCN=C(N)N)C(=O)N[C@@H](CCCCN)C(=O)N[C@@H](CO)C(=O)N[C@@H](C)C(=O)N[C@@H](CCCN=C(N)N)C(=O)N[C@@H](CCCCN)C(N)=O`, the pKB (Mus musculus [1]) is reported as “inactive”, the Ki (Nociceptin receptor) is reported as 2510 nM and the Emax (Mus musculus [2]) is reported as “inactive”. The “Log EC50” value (Mus musculus [3]) was “inactive”.

In the case of `Cc1ccc(C[C@H](N)CNCC(=O)NCC(=O)N[C@@H](Cc2ccccc2)C(=O)N[C@H](C(=O)NCC(=O)N[C@@H](C)C(=O)N[C@@H](CCCN=C(N)N)C(=O)N[C@@H](CCCCN)C(=O)N[C@@H](CO)C(=O)N[C@@H](C)C(=O)N[C@@H](CCCN=C(N)N)C(=O)N[C@@H](CCCCN)C(N)=O)[C@@H](C)O)cc1` (H-[X4]GFTGARKSARK-NH2), the Ki (Nociceptin receptor) is reported as 631 nM, the Emax (Mus musculus [2]) is reported as “inactive” and the “Log EC50” value (Mus musculus [3]) is reported as “inactive”. For the same molecule, the pKB (Mus musculus [4]) was 5.7.

In the case of `C[C@H](NC(=O)CNC(=O)[C@@H](NC(=O)[C@H](Cc1ccccc1)NC(=O)CNC(=O)CNC(=O)CNCc1ccccc1)[C@@H](C)O)C(=O)N[C@@H](CCCN=C(N)N)C(=O)N[C@@H](CCCCN)C(=O)N[C@@H](CO)C(=O)N[C@@H](C)C(=O)N[C@@H](CCCN=C(N)N)C(=O)N[C@@H](CCCCN)C(N)=O`, the Emax (Mus musculus [2]) is reported as “inactive”, the “Log EC50” value (Mus musculus [3]) is reported as “inactive” and the pKB (Mus musculus [4]) is reported as 6.4.

With `C[C@H](NC(=O)CNC(=O)[C@@H](NC(=O)[C@H](Cc1ccccc1)NC(=O)CNC(=O)CNC[C@@H](N)CC1CCCCC1)[C@@H](C)O)C(=O)N[C@@H](CCCN=C(N)N)C(=O)N[C@@H](CCCCN)C(=O)N[C@@H](CO)C(=O)N[C@@H](C)C(=O)N[C@@H](CCCN=C(N)N)C(=O)N[C@@H](CCCCN)C(N)=O` (H-[X3]GFTGARKSARK-NH2) the pKB (Mus musculus [1]) was “inactive”, the Ki (Nociceptin receptor) was 316 nM and the Emax (Mus musculus [2]) was “inactive”. The “Log EC50” value (Mus musculus [3]) was “inactive”.

In the case of `C[C@H](NC(=O)CNC(=O)[C@@H](NC(=O)[C@H](Cc1ccccc1)NC(=O)CNC(=O)CNC(=O)[C@@H](N)Cc1ccccc1)[C@@H](C)O)C(=O)N[C@@H](CCCNC(=N)N)C(=O)N[C@@H](CCCCN)C(=O)N[C@@H](CO)C(=O)N[C@@H](C)C(=O)N[C@@H](CCCNC(=N)N)C(=O)N[C@@H](CCCCN)C(N)=O`, the Emax (Mus musculus [5]) is reported as -84% and the EC50 (Mus musculus [6]) is reported as 15.8 nM.

For `C[C@H](NC(=O)CNC(=O)[C@@H](NC(=O)[C@H](Cc1ccccc1)NC(=O)CNC(=O)CNC(=O)[C@@H](N)Cc1ccccc1)[C@@H](C)O)C(=O)N[C@@H](CCCN=C(N)N)C(=O)N[C@@H](CCCCN)C(N)=O` (H-FGGFTGARK-NH2), the pKB (Mus musculus [1]) was “inactive”, the Ki (Nociceptin receptor) was over 10000 nM and the Emax (Mus musculus [2]) was “inactive”. The “Log EC50” value (Mus musculus [3]) was “inactive”.

With `C[C@H](NC(=O)CNC(=O)[C@@H](NC(=O)[C@H](Cc1ccccc1)NC(=O)CNC(=O)CNC[C@@H](N)Cc1ccccc1)[C@@H](C)O)C(=O)N[C@@H](CCCN=C(N)N)C(=O)N[C@@H](CCCCN)C(=O)N[C@@H](CO)C(=O)N[C@@H](C)C(=O)N[C@@H](CCCN=C(N)N)C(N)=O` (H-[X2]GFTGARKSAR-NH2) the Ki (Nociceptin receptor) was 398 nM, the Emax (Mus musculus [2]) was “inactive” and the “Log EC50” value (Mus musculus [3]) was “inactive”. It also gave a pKB (Mus musculus [4]) of 5.2.

`CC(C)C[C@H](NC(=O)[C@H](CCCCN)NC(=O)[C@H](CCCN=C(N)N)NC(=O)[C@H](C)NC(=O)[C@H](CO)NC(=O)[C@H](CCCCN)NC(=O)[C@H](CCCN=C(N)N)NC(=O)[C@H](C)NC(=O)CNC(=O)[C@@H](NC(=O)[C@H](Cc1ccccc1)NC(=O)CNC(=O)CNC(=O)CNCc1ccccc1)[C@@H](C)O)C(=O)N[C@@H](C)C(=O)N[C@@H](CC(N)=O)C(=O)N[C@@H](CCC(N)=O)C(N)=O` was tested, and the Ki (Nociceptin receptor) was 126 nM, the Emax (Mus musculus [2]) was “inactive” and the “Log EC50” value (Mus musculus [3]) was “inactive”. It also gave a pKB (Mus musculus [4]) of 6.3.

With `CC(C)C[C@H](NC(=O)[C@H](CCCCN)NC(=O)[C@H](CCCN=C(N)N)NC(=O)[C@H](C)NC(=O)[C@H](CO)NC(=O)[C@H](CCCCN)NC(=O)[C@H](CCCN=C(N)N)NC(=O)[C@H](C)NC(=O)CNC(=O)[C@@H](NC(=O)[C@H](Cc1ccccc1)NC(=O)CNC(=O)CNC[C@@H](N)Cc1ccccc1)[C@@H](C)O)C(=O)N[C@@H](C)C(=O)N[C@@H](CC(N)=O)C(=O)N[C@@H](CCC(N)=O)C(N)=O` (H-[X2]GFTGARKSARKLANQ-NH2) the Ki (Nociceptin receptor) was 20 nM, the Emax (Mus musculus [2]) was “inactive” and the “Log EC50” value (Mus musculus [3]) was “inactive”. For the same molecule, the pKB (Mus musculus [4]) was 7.

For `C[C@H](NC(=O)CNC(=O)[C@@H](NC(=O)[C@H](Cc1ccccc1)NC(=O)CNC(=O)CNC[C@@H](N)Cc1ccccc1)[C@@H](C)O)C(=O)N[C@@H](CCCN=C(N)N)C(=O)N[C@@H](CCCCN)C(N)=O` (H-[X2]GFTGARK-NH2), the Ki (Nociceptin receptor) was over 10000 nM, the Emax (Mus musculus [2]) was “inactive” and the “Log EC50” value (Mus musculus [3]) was “inactive”. It also gave a pKB (Mus musculus [4]) of 5.1.
